Test results taken from article PMC8717589 (ACS Omega, 2021).
Like-named read-outs stand apart in the source and are kept apart here.

Key:
Cytotoxicity assay [1] = assay type: cell-based, human; settings: human, PMA-differentiated THP-1 cells (macrophage-like)
Summary of the method: (§1)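 THP-1 (RPMI-1640, 10% FBS; 5 × 10^6 cells/mL) were PMA-differentiated (20 ng/mL, 48 h). DH82 (EMEM, 15% FBS; 2 × 10^5/well) were attached overnight. Both were exposed 72 h at 37 °C to 2, 10, 20, 80 and 200 μM, with DMSO control, in duplicate. Read-out was MTS/PMS A492, with % inhibition at 200 μM.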

THP-1 cells = test: Cytotoxicity assay; assay type: cell-based, human; settings: for THP-1 selectivity index (CC50/IC50): IC50 on L. infantum MHOM/TN/80/IPT1, CC50 72 h
Summary of the method: as §1

[2] = tested on: L. infantum MHOM/TN/80/IPT1 promastigotes; test: L. infantum promastigotes viability assay; assay type: cell-based, Leishmania infantum; settings: 72 h; for inhibition at 20 µM: read-out: Percentage of inhibition at 20 μM, L. infantum MHOM/TN/80/IPT1
Summary of the method: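 Late log/stationary promastigotes were seeded in RPMI-PY at 2.5 × 10^6/mL. They were treated 72 h at 26 °C with 1:2 or 2:3 dilutions from 20 to 0.31 μM, with DMSO vehicle control, in duplicate. MTS/PMS was added at 26 °C until formazan formed, then A492 was read. Growth inhibition is relative to DMSO. IC50 from a normalized-response nonlinear fit with unconstrained Hill slope. Mean and 95% CI, ≥3 independent experiments.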

Cytotoxicity assay [3] = assay type: cell-based, canine; settings: dog, DH82 cells
Summary of the method: as §1

DH82 cells = test: Cytotoxicity assay; assay type: cell-based, canine; settings: IC50 on L. infantum MHOM/TN/80/IPT1; CC50 72 h
Summary of the method: as §1

[4] = Leishmania infantum, read-out: L. infantum MHOM/TN/80/IPT1 IC50 (95% CI), promastigotes, 72 h, MTS

SMILES	CC50 at 72 h (Cytotoxicity assay [1])	THP-1 selectivity index (CC50/IC50) (THP-1 cells)	IC50 [2, 4]	CC50 at 72 h (Cytotoxicity assay [3])	DH82 selectivity index (CC50/IC50) (DH82 cells)	inhibition at 20 µM ([2]; Leishmania infantum)	inhibition at 200 µM (THP-1 cells; Homo sapiens, THP-1, 72 h, read-out: Percentage of inhibition at 200 μM, THP-1)	IC50 ([2]; read-out: L. infantum MHOM/TN/80/IPT1 IC50 (95% CI), promastigotes, MTS)
COC(=O)c1c(C)ncn1CC(c1c[nH]c2cc(Br)ccc12)c1c[nH]c2cc(Br)ccc12 [2d]	15.4 µM	1.8	8.5 µM	18.9 µM	2.2			
COC(=O)c1c(C)ncn1CC(c1c[nH]c2ccc(C)cc12)c1c[nH]c2ccc(C)cc12 [2b]	26.9 µM	3.5	7.7 µM	24.8 µM	3.2			
Cc1cn(CC(c2c[nH]c3ccccc23)c2c[nH]c3ccccc23)nn1 [3a]			> 20 µM			22%		
COC(=O)c1c(C)ncn1CC(c1cn(C)c2ccccc12)c1cn(C)c2ccccc12 [2e]	55.4 µM	11.3	4.9 µM	24.3 µM	5.0			
CCOC(=O)c1c(C)ncn1CC(c1cn(C)c2ccc([N+](=O)[O-])cc12)c1cn(C)c2ccc([N+](=O)[O-])cc12 [2f]	35.1 µM	7.2	4.9 µM	> 200 µM	>41			
CCOC(=O)c1c(C(=O)OC)cn(CC(c2cn(C)c3cc(Br)ccc23)c2cn(C)c3cc(Br)ccc23)c1C [1d]			> 20 µM			11%		
CCOC(=O)c1cn(CC(c2cn(C)c3ccc(C)cc23)c2cn(C)c3ccc(C)cc23)c(C)c1C(=O)OC [1c]			> 20 µM			43%		
C[C@@H]1[C@H](O)[C@@H](C)/C=C/C=C/C=C/C=C/C=C/C=C/C=C/[C@H](O[C@@H]2O[C@H](C)[C@@H](O)[C@H](N)[C@@H]2O)C[C@@H]2O[C@](O)(C[C@@H](O)C[C@@H](O)[C@H](O)CC[C@@H](O)C[C@@H](O)CC(=O)O[C@H]1C)C[C@H](O)[C@H]2C(=O)O [Amph B, amphotericin B, reference compound]	2.8 µM	45.8	0.064 µM	> 200 µM	>3333			
COC(=O)c1c(C)ncn1CC(c1c[nH]c2ccccc12)c1c[nH]c2ccccc12 [2a]	37.9 µM	3.8	10 µM	35.3 µM	3.5			
CCCCCCCCCCCCCCCCOP(=O)([O-])OCC[N+](C)(C)C [Milt, miltefosine, reference compound]	27.8 µM	9.8	2.9 µM	95.9 µM	33.6			
N=C(N)c1ccc(OCCCCCOc2ccc(C(=N)N)cc2)cc1 [Pent, pentamidine, reference compound]	103 µM		2.6 µM	10.6 µM				
c1ccc2c(Cc3c[nH]c4ccccc34)c[nH]c2c1 [DIM, 3,3′-diindolylmethane, reference compound]			> 20 µM			10%		
CCc1ncn(CC(c2c[nH]c3ccc(C)cc23)c2c[nH]c3ccc(C)cc23)c1C(=O)OC [2c]	38.6 µM	3.8	10 µM	23.5 µM	2.3			
Cc1cn(CC(c2cn(C)c3ccccc23)c2cn(C)c3ccccc23)nn1 [3b]	> 200 µM	>25	< 8 µM	31.9 µM	3.9		33%	8.1 µM
